The record followed here is ChEMBL document CHEMBL1177683, “Synthesis and pharmacological evaluation of pyrazine N-acylhydrazone derivatives designed as novel analgesic and anti-inflammatory drug candidates” (2010).

Test [1] has as its system Mus musculus. Put plainly: Antinociceptive activity in Swiss mouse assessed as inhibition of acetic acid-induced abdominal constrictions at 100 umol/kg, po administered 40 mins before acetic acid challenge measured for 25 mins relative to control. The test is classed as functional. The settings on record: Abdomen. In outline:
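Mice were dosed at 100 µmol/kg po in arabic gum (10 mL/kg), 40 min before 0.6% v/v acetic acid ip (0.1 mL/10 g). Writhes (abdominal contraction, pelvic rotation, hind-limb extension) were counted for 20 min starting 5 min post-injection. Results are expressed as % inhibition versus vehicle controls. Groups of 6 (control 10), ANOVA/Dunnett.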

The test system of test [2] is Mus musculus. Put plainly: Analgesic activity in Swiss mouse assessed as increase in latency of paw licking at 100 umol/kg, po after 120 mins measured for 60 seconds by hot plate test (reference value: 5.6 +/- 0.5 seconds). The test is classed as functional.
Test [3] relates to Mus musculus. Put plainly: Antiedematogenic activity in Swiss mouse assessed as inhibition of capsaicin-induced ear edema at 100 umol/kg, po administered 40 mins before capsaicin challenge measured after 30 mins relative to control.
Test [4] concerns Mus musculus. The test is described as follows: Analgesic activity in Swiss mouse assessed as increase in latency of paw licking at 100 umol/kg, po after 60 mins measured for 60 seconds by hot plate test (reference value: 4.9 +/- 0.5 seconds). It is filed as functional.
For test [5], the system named is Mus musculus. Put plainly: Analgesic activity against formalin-induced acute pain in Swiss mouse assessed as decrease of time spent in paw licking at 100 umol/kg, po administered 40 mins before formalin challenge measured for 0 to 5 mins. The test is classed as functional, organism-based. The procedure, abridged:
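Male or female adult Swiss mice (20–30 g, 6–8 weeks), groups of 6, dosed orally in arabic gum vehicle (10 mL/kg) 40 min before 20 µL of 2.5% formalin (0.92% formaldehyde in saline) into ventral surface of right hind paw. Paw-licking time recorded 0–5 min (neurogenic phase) after injection; mean ± S.E.M. versus vehicle controls, ANOVA with Dunnett test.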

The subject of test [6] is Mus musculus. The test is described as follows: Analgesic activity in Swiss mouse assessed as increase in latency of paw licking at 100 umol/kg, po after 150 mins measured for 60 seconds by hot plate test (reference value: 5.1 +/- 0.4 seconds). It is filed as functional. (In general: Hot-plate and tail-flick tests time the reaction to a heat stimulus.)
For test [7], the system named is Mus musculus. The test is described as follows: Antiedematogenic activity in Swiss mouse assessed as decrease of capsaicin-induced ear edema weight at 100 umol/kg, po administered 40 mins before capsaicin challenge measured after 30 mins relative to control. The arrangement: scale not given: the % may be the effect or the level left.
Test [8] deals with Mus musculus. The test is described as follows: Analgesic activity in Swiss mouse assessed as increase in latency of paw licking at 100 umol/kg, po after 90 mins measured for 60 seconds by hot plate test (reference value: 5.9 +/- 0.8 seconds). The test is classed as functional.
Test [9] concerns Mus musculus. The test is described as follows: Analgesic activity against formalin-induced acute pain in Swiss mouse assessed inhibition of nociception at 100 umol/kg, po administered 40 mins before formalin challenge measured for 15 to 30 mins relative to control. It is filed as functional. In outline:
(§1)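 Mice, 6 per group, received 20 µL of 2.5% formalin (0.92% formaldehyde in saline) into the ventral surface of the right hind paw. Dosing was 100 µmol/kg po in arabic gum vehicle (10 mL/kg), 40 min beforehand. Time spent licking the injected paw was recorded over 0–5 min (neurogenic phase) and 15–30 min (inflammatory phase). Data are mean ± S.E.M., ANOVA/Dunnett versus vehicle.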

The subject of test [10] is Rattus norvegicus. The test is described as follows: Antiinflammatory effect in complete Freund's adjuvant-induced Wistar rat arthritis model assessed as inhibition of paw edema at 100 umol/kg, po daily once administered on day 14 post adjuvant challenge measured on day 21 post adjuvant challenge. The test is classed as functional, organism-based. The procedure, abridged: (§2)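 Wistar rats (130–170 g) received 0.1 mL complete Freund's adjuvant into the right paw. On day 13, arthritic rats were grouped (n=6) with matched scores. Dosing was 100 µmol/kg po daily from day 14 to 21, with arabic gum vehicle (10 mL/kg) for controls. Paw volume was measured by […] on days 1 and 14–21. Data are mean ± S.E.M., ANOVA/Dunnett.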

In test [11] the test system is Rattus norvegicus. Put plainly: Antiinflammatory effect in complete Freund's adjuvant-induced Wistar rat arthritis model assessed as inhibition of paw edema at 100 umol/kg, po daily once administered on day 14 post adjuvant challenge measured on day 17 post adjuvant challenge. The test is classed as functional, organism-based. The procedure, abridged: as §2
Test [12] relates to Mus musculus. Put plainly: Analgesic activity against formalin-induced acute pain in Swiss mouse assessed as decrease of time spent in paw licking at 100 umol/kg, po administered 40 mins before formalin challenge measured for 15 to 30 mins. It is filed as functional, organism-based. In outline: as §1
In test [13] the test system is Rattus norvegicus. Put plainly: Antiinflammatory effect in complete Freund's adjuvant-induced Wistar rat arthritis model assessed as inhibition of paw edema at 100 umol/kg, po daily once administered on day 14 post adjuvant challenge measured on day 16 post adjuvant challenge. It is filed as functional, organism-based. The procedure, abridged: as §2
Test [14] deals with Mus musculus. The test is described as follows: Analgesic activity in Swiss mouse assessed as increase in latency of paw licking at 15 umol/kg, ip after 60 mins measured for 60 seconds by hot plate test (reference value: 4.9 +/- 0.5 seconds). It is filed as functional.
The test system of test [15] is Mus musculus. Put plainly: Analgesic activity in Swiss mouse assessed as increase in latency of paw licking at 15 umol/kg, ip after 120 mins measured for 60 seconds by hot plate test (reference value: 5.6 +/- 0.5 seconds). The test is classed as functional.
Test [16] has as its system Mus musculus. The test is described as follows: Analgesic activity in Swiss mouse assessed as increase in latency of paw licking at 15 umol/kg, ip after 150 mins measured for 60 seconds by hot plate test (reference value: 5.1 +/- 0.4 seconds). The test is classed as functional.
The subject of test [17] is Mus musculus. Put plainly: Analgesic activity in Swiss mouse assessed as increase in latency of paw licking at 15 umol/kg, ip after 90 mins measured for 60 seconds by hot plate test (reference value: 5.9 +/- 0.8 seconds). The test is classed as functional.

Molecules are shown by their SMILES. Active and inactive are the calls of the source. No cut-off for these calls is given here.

What is called inhibition in vivo is the change of the read-out against control, counted positive when it falls. Consider `O=C(N/N=C/c1ccccc1O)c1cnccn1`, for which the inhibition in vivo at 100 µmol/kg in the test on Mus musculus [1] came to 73.1%; with Mus musculus [3], 42%; with Mus musculus [9], 16.2%. Also, the Time is on record as 6.4 s in the test with Mus musculus [2], 4 s in the test with Mus musculus [4], 5.2 s with Mus musculus [6] and 5.2 s in the test with Mus musculus [8]. The outcome in the test with Mus musculus [5] was Active. Further, the Activity in the test with Mus musculus [7] is 33.9%.
Consider `COc1cc(/C=N/NC(=O)c2cnccn2)cc(OC)c1OC`, for which the inhibition in vivo at 100 µmol/kg stood at 97.1% in the test on Mus musculus [1], 70% in the test with Mus musculus [3] and 86% with Mus musculus [9]. Moreover, the result with Rattus norvegicus [10], in the test on Rattus norvegicus [11], in the test on Mus musculus [12] and in the test on Rattus norvegicus [13] was Active. The Time with Mus musculus [2] is 4.3 s; with Mus musculus [4], 4 s; with Mus musculus [6], 5.3 s; in the test on Mus musculus [8], 4.8 s. Moreover, the Activity with Mus musculus [7] is 17.6%.
With `CN1CC[C@]23c4c5ccc(O)c4O[C@H]2[C@@H](O)C=C[C@H]3[C@H]1C5` [MORPHINE], the Time stood at 12.8 s in the test on Mus musculus [14], 9.7 s in the test on Mus musculus [15], 9.7 s in the test on Mus musculus [16] and 10.3 s in the test on Mus musculus [17].
Turning to `O=C1CCC(N2C(=O)c3ccccc3C2=O)C(=O)N1` (stereo unspecified) [THALIDOMIDE], the inhibition in vivo at 100 µmol/kg turned out to be 73.3% in the test with Mus musculus [1], 25.2% with Mus musculus [3] and 66.7% in the test on Mus musculus [9]. In addition, the outcome with Rattus norvegicus [10], in the test with Rattus norvegicus [11] and with Rattus norvegicus [13] was Active. The Time in the test with Mus musculus [2] was 6.8 s; in the test on Mus musculus [4], 4.8 s; in the test with Mus musculus [6] it was 5.9 s; in the test on Mus musculus [8] it was 7.5 s. Also, the Activity in the test on Mus musculus [7] was found to be 46.6%.
